# Assay results as given in ChEMBL document CHEMBL1811814, “Synthesis and evaluation of indole, pyrazole, chromone and pyrimidine based conjugates for tumor growth inhibitory activities--development of highly efficacious cytotoxic agents” (Eur J Med Chem, 2010).
# What was measured:
# Format in all cases: functional
# Parameters in all cases: scale not given: the % may be the effect or the level left
# OVCAR-4 = assay: Growth inhibition of human OVCAR4 cells assessed tumor cell growth at 10^-5 M
# Procedure, shortened: (§1)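 NCI 60-human-tumor-cell-line panel screen. Each compound was tested at a single concentration of 10^-5 M, and percent growth of tumor cells was recorded for each cell line. Growth inhibition was expressed from these percent-growth values.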
# MOLT-4 = assay: Growth inhibition of human MOLT4 cells assessed tumor cell growth at 10^-5 M; procedure, shortened: as §1
# HCC 2998 = assay: Growth inhibition of human HCC2998 cells assessed tumor cell growth at 10^-5 M; procedure, shortened: as §1
# 786-0 = assay: Growth inhibition of human 786-0 cells assessed tumor cell growth at 10^-5 M; procedure, shortened: as §1
# HL-60(TB) = assay: Growth inhibition of human HL-60(TB) cells assessed tumor cell growth at 10^-5 M
# Procedure, shortened: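 HL-60(TB), part of the 60-line panel, tested at a single concentration of 10^-5 M. The read-out is percent tumor cell growth relative to untreated growth.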
# [1] = Growth inhibition of human […] cells assessed tumor cell growth at 10^-5 M; procedure, shortened: as §1
# UACC-257 = assay: Growth inhibition of human UACC257 cells assessed tumor cell growth at 10^-5 M
# Procedure, shortened: (§2)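 Single-dose screen at 10^-5 M across the 60 human tumor cell line panel, run to NCI standards. The value is the percent growth of each cell line in the presence of compound. Compounds active at this dose moved on to five-concentration testing (10^-4 to 10^-8 M).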
# DU-145 = assay: Growth inhibition of human DU145 cells assessed tumor cell growth at 10^-5 M; procedure, shortened: as §1
# NCI/ADR-RES = assay: Growth inhibition of human NCI/ADR-RES cells assessed tumor cell growth at 10^-5 M; procedure, shortened: as §1
# HOP-92 = assay: Growth inhibition of human HOP92 cells assessed tumor cell growth at 10^-5 M; procedure, shortened: as §1
# RXF 393 = assay: Growth inhibition of human RXF393 cells assessed tumor cell growth at 10^-5 M; procedure, shortened: as §1
# PC-3 = assay: Growth inhibition of human PC3 cells assessed tumor cell growth at 10^-5 M; procedure, shortened: as §1
# U-251 = assay: Growth inhibition of human U251 cells assessed tumor cell growth at 10^-5 M; procedure, shortened: as §2
# IGROV-1 = assay: Growth inhibition of human IGROV1 cells assessed tumor cell growth at 10^-5 M; procedure, shortened: as §1
# SR = assay: Growth inhibition of human SR cells assessed tumor cell growth at 10^-5 M; procedure, shortened: as §2
# SNB-19 = assay: Growth inhibition of human SNB19 cells assessed tumor cell growth at 10^-5 M; procedure, shortened: as §2
# NCI-H23 = assay: Growth inhibition of human NCI-H23 cells assessed tumor cell growth at 10^-5 M; procedure, shortened: as §1
# MDA-MB-468 = assay: Growth inhibition of human MDA-MB-468 cells assessed tumor cell growth at 10^-5 M; procedure, shortened: as §1
# MDA-MB-435 = assay: Growth inhibition of human MDA-MB-435 cells assessed tumor cell growth at 10^-5 M; procedure, shortened: as §1
# SK-MEL-28 = assay: Growth inhibition of human SK-MEL-28 cells assessed tumor cell growth at 10^-5 M; procedure, shortened: as §1
# UACC-62 = assay: Growth inhibition of human UACC62 cells assessed tumor cell growth at 10^-5 M; procedure, shortened: as §2
# HT-29 = assay: Growth inhibition of human HT-29 cells assessed tumor cell growth at 10^-5 M; procedure, shortened: as §1
# OVCAR-3 = assay: Growth inhibition of human OVCAR3 cells assessed tumor cell growth at 10^-5 M; procedure, shortened: as §1
# K562 = assay: Growth inhibition of human K562 cells assessed tumor cell growth at 10^-5 M; procedure, shortened: as §1
# MDA-MB-231 = assay: Growth inhibition of human MDA-MB-231 cells assessed tumor cell growth at 10^-5 M; procedure, shortened: as §1
# NCI-H460 = assay: Growth inhibition of human NCI-H460 cells assessed tumor cell growth at 10^-5 M; procedure, shortened: as §1
# SNB-75 = assay: Growth inhibition of human SNB75 cells assessed tumor cell growth at 10^-5 M; procedure, shortened: as §2
# SF-268 = assay: Growth inhibition of human SF268 cells assessed tumor cell growth at 10^-5 M; procedure, shortened: as §1
# SF-295 = assay: Growth inhibition of human SF295 cells assessed tumor cell growth at 10^-5 M; procedure, shortened: as §1
# SF-539 = assay: Growth inhibition of human SF539 cells assessed tumor cell growth at 10^-5 M; procedure, shortened: as §1
# NCI-H322M = assay: Growth inhibition of human NCI-H322M cells assessed tumor cell growth at 10^-5 M; procedure, shortened: as §1
# BT-549 = assay: Growth inhibition of human BT549 cells assessed tumor cell growth at 10^-5 M; procedure, shortened: as §1
# Malme-3M = assay: Growth inhibition of human MALME-3M cells assessed tumor cell growth at 10^-5 M; procedure, shortened: as §1
# [2] = Growth inhibition of human Hs 578T cells assessed tumor cell growth at 10^-5 M; procedure, shortened: as §1
# A498 = assay: Growth inhibition of human A498 cells assessed tumor cell growth at 10^-5 M; procedure, shortened: as §1
# KM12 = assay: Growth inhibition of human KM12 cells assessed tumor cell growth at 10^-5 M; procedure, shortened: as §1
# SN12C = assay: Growth inhibition of human SN12C cells assessed tumor cell growth at 10^-5 M; procedure, shortened: as §1
# T47D = assay: Growth inhibition of human T47D cells assessed tumor cell growth at 10^-5 M; procedure, shortened: as §2
# HCT-116 = assay: Growth inhibition of human HCT116 cells assessed tumor cell growth at 10^-5 M; procedure, shortened: as §1
# SK-MEL-5 = assay: Growth inhibition of human SK-MEL-5 cells assessed tumor cell growth at 10^-5 M; procedure, shortened: as §1
# OVCAR-5 = assay: Growth inhibition of human OVCAR5 cells assessed tumor cell growth at 10^-5 M; procedure, shortened: as §1
# NCI-H226 = assay: Growth inhibition of human NCI-H226 cells assessed tumor cell growth at 10^-5 M; procedure, shortened: as §1
# ACHN = assay: Growth inhibition of human ACHN cells assessed tumor cell growth at 10^-5 M; procedure, shortened: as §1
# LOX IMVI = assay: Growth inhibition of human LOXIMVI cells assessed tumor cell growth at 10^-5 M; procedure, shortened: as §1
# A549 = assay: Growth inhibition of human A549 cells assessed tumor cell growth at 10^-5 M; procedure, shortened: as §1
# CCRF-CEM = assay: Growth inhibition of human CCRF-CEM cells assessed tumor cell growth at 10^-5 M; procedure, shortened: as §1
# SK-OV-3 = assay: Growth inhibition of human SKOV3 cells assessed tumor cell growth at 10^-5 M; procedure, shortened: as §1
# UO-31 = assay: Growth inhibition of human UO31 cells assessed tumor cell growth at 10^-5 M; procedure, shortened: as §2
# EKVX = assay: Growth inhibition of human EKVX cells assessed tumor cell growth at 10^-5 M; procedure, shortened: as §1
# M14 = assay: Growth inhibition of human M14 cells assessed tumor cell growth at 10^-5 M; procedure, shortened: as §1
# HCT-15 = assay: Growth inhibition of human HCT15 cells assessed tumor cell growth at 10^-5 M; procedure, shortened: as §1
# OVCAR-8 = assay: Growth inhibition of human OVCAR8 cells assessed tumor cell growth at 10^-5 M; procedure, shortened: as §1
# MCF7 = assay: Growth inhibition of human MCF7 cells assessed tumor cell growth at 10^-5 M; procedure, shortened: as §1
# CAKI-1 = assay: Growth inhibition of human Caki1 cells assessed tumor cell growth at 10^-5 M; procedure, shortened: as §1
# COLO 205 = assay: Growth inhibition of human COLO205 cells assessed tumor cell growth at 10^-5 M; procedure, shortened: as §1
# HOP-62 = assay: Growth inhibition of human HOP62 cells assessed tumor cell growth at 10^-5 M; procedure, shortened: as §1
# SK-MEL-2 = assay: Growth inhibition of human SK-MEL-2 cells assessed tumor cell growth at 10^-5 M; procedure, shortened: as §1
# SW-620 = assay: Growth inhibition of human SW620 cells assessed tumor cell growth at 10^-5 M; procedure, shortened: as §2
smiles,measurement,setting,value
CC1=NN(c2cccc(Cl)c2)C(=O)/C1=C\c1coc2ccccc2c1=O,Activity,OVCAR-4,99.9%
same,Activity,MOLT-4,102.14%
same,Activity,HCC 2998,94.86%
same,Activity,786-0,77.33%
same,Activity,HL-60(TB),106.16%
same,Activity,[1],72.35%
same,Activity,UACC-257,98.36%
same,Activity,DU-145,115.23%
same,Activity,NCI/ADR-RES,87.3%
same,Activity,HOP-92,91.19%
same,Activity,RXF 393,96.69%
same,Activity,PC-3,108.19%
same,Activity,U-251,97.41%
same,Activity,IGROV-1,105.92%
same,Activity,SR,96.27%
same,Activity,SNB-19,102.59%
same,Activity,NCI-H23,88.35%
same,Activity,MDA-MB-468,106.03%
same,Activity,MDA-MB-435,110.64%
same,Activity,SK-MEL-28,109.94%
same,Activity,UACC-62,92.44%
same,Activity,HT-29,114.92%
same,Activity,OVCAR-3,123.01%
same,Activity,K562,109.12%
same,Activity,MDA-MB-231,98.59%
same,Activity,NCI-H460,112.85%
same,Activity,SNB-75,94.9%
same,Activity,SF-268,101.34%
same,Activity,SF-295,127.24%
same,Activity,SF-539,95.06%
same,Activity,NCI-H322M,121.02%
same,Activity,BT-549,98.21%
same,Activity,Malme-3M,107.7%
same,Activity,[2],96.45%
same,Activity,A498,114.05%
same,Activity,KM12,113.31%
same,Activity,SN12C,100.25%
same,Activity,T47D,92.99%
same,Activity,HCT-116,106.06%
same,Activity,SK-MEL-5,109.62%
same,Activity,OVCAR-5,93.56%
same,Activity,NCI-H226,93.17%
same,Activity,ACHN,96.23%
same,Activity,LOX IMVI,92.97%
same,Activity,A549,102.67%
same,Activity,CCRF-CEM,97.52%
same,Activity,SK-OV-3,103.95%
same,Activity,UO-31,82.13%
same,Activity,EKVX,110.36%
same,Activity,M14,63.48%
same,Activity,HCT-15,92.73%
same,Activity,OVCAR-8,99.11%
same,Activity,MCF7,86.4%
same,Activity,CAKI-1,96.64%
same,Activity,COLO 205,138.42%
same,Activity,HOP-62,110.49%
same,Activity,SK-MEL-2,96.49%
same,Activity,SW-620,98.74%
CN1C(=O)C(=Cc2coc3ccccc3c2=O)C(=O)N(C)C1=O,Activity,OVCAR-4,97.92%
same,Activity,MOLT-4,81.25%
same,Activity,HCC 2998,99.12%
same,Activity,786-0,95.26%
same,Activity,HL-60(TB),92.68%
same,Activity,[1],62.63%
same,Activity,UACC-257,94.47%
same,Activity,DU-145,106.58%
same,Activity,NCI/ADR-RES,85.24%
same,Activity,HOP-92,87.53%
same,Activity,RXF 393,91.99%
same,Activity,PC-3,94.7%
same,Activity,U-251,93.36%
same,Activity,IGROV-1,95.15%
same,Activity,SR,72.89%
same,Activity,NCI-H23,84.27%
same,Activity,MDA-MB-468,104.25%
same,Activity,MDA-MB-435,104.58%
same,Activity,SK-MEL-28,108.31%
same,Activity,UACC-62,87.77%
same,Activity,HT-29,112.32%
same,Activity,OVCAR-3,103.79%
same,Activity,K562,105.28%
same,Activity,MDA-MB-231,96.45%
same,Activity,SNB-75,85.44%
same,Activity,SF-268,98.13%
same,Activity,NCI-H322M,115.86%
same,Activity,BT-549,87.93%
same,Activity,Malme-3M,137.21%
same,Activity,[2],96.44%
same,Activity,A498,120.85%
same,Activity,KM12,109.04%
same,Activity,SN12C,88.79%
same,Activity,HCT-116,85.46%
same,Activity,OVCAR-5,92.09%
same,Activity,NCI-H226,87.83%
same,Activity,ACHN,93.31%
same,Activity,LOX IMVI,89.46%
same,Activity,A549,104.96%
same,Activity,CCRF-CEM,97.29%
same,Activity,UO-31,67.73%
same,Activity,EKVX,98.76%
same,Activity,M14,90.53%
same,Activity,HCT-15,82.74%
same,Activity,OVCAR-8,86.75%
same,Activity,CAKI-1,105.77%
same,Activity,HOP-62,84.39%
same,Activity,SK-MEL-2,95.42%
same,Activity,SW-620,102.73%
